Reference: article PMC2864799 (Assay and drug development technologies, 2010)

What was measured:
Format in all cases: biochemical
[1] = biological target: T1, hGST M1-1 (Homo sapiens, UniProt P09488); test: 1,536-well luminescence GST inhibition assay, hGST M1-1; details: for IC50: 5 nM hGST M1-1, 10 μM PBI 3773, 40 min
T1 sequence (P09488 2-218 limits assumed): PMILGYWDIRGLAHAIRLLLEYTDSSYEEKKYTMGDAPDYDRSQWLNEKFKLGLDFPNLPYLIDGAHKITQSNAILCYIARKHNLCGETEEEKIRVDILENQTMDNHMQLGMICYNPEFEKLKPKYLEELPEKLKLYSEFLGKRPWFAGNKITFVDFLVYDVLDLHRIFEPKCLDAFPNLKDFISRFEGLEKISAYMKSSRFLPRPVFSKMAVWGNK
How it was run: (§1)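 GST at 5 nM (hGST P1-1 125 nM) with GSH in 50 mM HEPES pH 7.5, 0.01% Tween-20. Pin-added test compound (1:2 16-point or 1:3 8-point series), 10 or 15 min RT. Substrate: PBI 1155 20 μM (S. japonicum), PBI 3773 10 μM (A1-1, M1-1, A4-4), PBI 1158 100 μM (P1-1). Reaction 40 min (P1-1 60 min) RT, then luciferase detection reagent and luminescence read. Percent inhibition from median catalyzed and no-enzyme controls; duplicate wells; curve-fitted IC50.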

[2] = system: GSTs (hGST A1-1, mGST A4-4, hGST M1-1, hGST P1-1, S. japonicum GST); test: 1,536-well luminescence GST inhibition assay, all GSTs tested
How it was run: as §1

[3] = biological target: S. japonicum GST (Schistosoma japonicum, UniProt P08515); test: 1,536-well luminescence GST inhibition assay, S. japonicum GST
S. japonicum GST, sequence (P08515 whole entry): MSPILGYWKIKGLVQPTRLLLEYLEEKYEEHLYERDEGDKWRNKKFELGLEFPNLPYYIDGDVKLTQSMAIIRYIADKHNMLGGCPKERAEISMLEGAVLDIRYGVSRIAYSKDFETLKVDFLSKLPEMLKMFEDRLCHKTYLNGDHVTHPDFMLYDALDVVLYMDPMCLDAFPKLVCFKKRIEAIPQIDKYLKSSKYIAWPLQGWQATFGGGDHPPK
How it was run: as §1

[4] = biological target: hGST P1-1 (Homo sapiens, UniProt P09211); test: 1,536-well luminescence GST inhibition assay, hGST P1-1
hGST P1-1, sequence (P09211 2-210 limits assumed): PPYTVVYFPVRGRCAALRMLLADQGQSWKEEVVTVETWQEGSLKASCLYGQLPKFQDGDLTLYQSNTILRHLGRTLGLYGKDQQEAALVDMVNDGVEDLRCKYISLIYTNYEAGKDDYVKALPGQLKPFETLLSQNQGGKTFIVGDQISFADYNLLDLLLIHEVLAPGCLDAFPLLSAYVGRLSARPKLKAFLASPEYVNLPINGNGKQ
How it was run: as §1

## NC(CCC(=O)NC(CSc1ccc(C(=O)OCCOCCOCCOCCOC(=O)c2ccc(SCC(NC(=O)CCC(N)C(=O)O)C(=O)NCC(=O)O)c([N+](=O)[O-])c2)cc1[N+](=O)[O-])C(=O)NCC(=O)O)C(=O)O (stereo not shown) [Bis-(NB-GS)]
[1]
  IC50: 0.191 µM
[1]; hGST M1-1
  fold difference in IC50 (NBD-GS vs Bis-(NB-GS)): ~ 130 fold

## O=[N+]([O-])c1ccc(Cl)c([N+](=O)[O-])c1 [CDNB, 1-chloro-2,4-dinitrobenzene]
[2]; top concentrations tested near 100 μM
  inhibition (in words): partial inhibition only at the top concentrations tested

## O=[N+]([O-])c1ccc(SCCCCCCCCO)c2nonc12 [NBD-8-OH]
[2]; against the GSTs tested
  inhibitory activity (in words): single-digit micromolar or better

## NC(CCC(=O)NC(CSc1ccc([N+](=O)[O-])c2nonc12)C(=O)NCC(=O)O)C(=O)O (stereo not shown) [NBD-GS]
[1]
  IC50: 24.4 µM

## Nc1c(S(=O)(=O)O)cc(Nc2ccc(Nc3nc(Cl)nc(Nc4cccc(S(=O)(=O)O)c4)n3)c(S(=O)(=O)O)c2)c2c1C(=O)c1ccccc1C2=O [Reactive Blue 2]
[3]
  IC50: 0.063 µM
[3]; S. japonicum GST
  onset of luminescence quenching relative to IC50: several hundred times greater
[1]; hGST M1-1
  onset of luminescence decrease relative to IC50: 8 fold
[4]; hGST P1-1
  onset of luminescence quenching relative to IC50: approximately 60 fold

## O=C1OC(c2ccc(O)c(S(=O)(=O)O)c2)(c2ccc(O)c(S(=O)(=O)O)c2)c2c(Br)c(Br)c(Br)c(Br)c21 [bromosulfalein]
[4]; 125 nM hGST P1-1, 100 μM PBI 1158, 60 min
  inhibition (in words): lack of inhibition
